Experiments:
[1] = target: T1, Polyunsaturated fatty acid 5-lipoxygenase (Homo sapiens, UniProt P09917); test: Inhibition of LTB4 production in calcium ionophore A-23187-stimulated human whole blood; assay type: functional, tissue-based
T1 sequence (P09917 whole entry): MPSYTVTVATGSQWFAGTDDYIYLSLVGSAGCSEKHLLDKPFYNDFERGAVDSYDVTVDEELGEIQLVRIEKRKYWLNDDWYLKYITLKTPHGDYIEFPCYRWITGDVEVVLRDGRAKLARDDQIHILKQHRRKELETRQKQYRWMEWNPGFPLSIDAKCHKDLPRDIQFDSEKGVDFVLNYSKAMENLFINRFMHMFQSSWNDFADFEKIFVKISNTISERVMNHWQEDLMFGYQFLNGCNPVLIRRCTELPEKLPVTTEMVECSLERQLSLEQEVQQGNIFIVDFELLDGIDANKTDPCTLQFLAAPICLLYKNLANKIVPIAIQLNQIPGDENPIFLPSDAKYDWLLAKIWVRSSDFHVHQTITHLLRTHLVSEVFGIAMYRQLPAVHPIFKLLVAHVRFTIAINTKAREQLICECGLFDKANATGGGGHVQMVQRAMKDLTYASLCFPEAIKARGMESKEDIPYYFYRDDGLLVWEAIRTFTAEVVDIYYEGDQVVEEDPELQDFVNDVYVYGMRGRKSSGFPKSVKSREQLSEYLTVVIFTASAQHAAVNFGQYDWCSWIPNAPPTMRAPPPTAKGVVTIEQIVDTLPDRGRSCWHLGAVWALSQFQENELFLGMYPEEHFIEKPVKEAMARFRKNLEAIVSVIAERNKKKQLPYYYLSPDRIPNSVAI

[2] = target: T1, Polyunsaturated fatty acid 5-lipoxygenase; test: Inhibition of human 5-LO
[3] = target: T1, Polyunsaturated fatty acid 5-lipoxygenase; test: Inhibition of LTB4 production in calcium ionophore A-23187-stimulated human polymorphonuclear leukocyte; assay type: functional
Rattus norvegicus = test: Oral absorption in rat at 20 mg/kg, po; assay type: ADME, organism-based; design: dose 20 mg/kg, route oral; settings: in vivo
How it was run: (§1)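 Rats dosed orally at 20 mg/kg in 0.5% methocel, given as the water-soluble sodium salt of the hydroxy-acid precursor that cyclizes to the coumarin.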

[4] = Oral bioavailability in squirrel monkey at 10 mg/kg, po; assay type: ADME, organism-based, Saimiri sciureus; settings: in vivo
[5] = Oral bioavailability in rat at 20 mg/kg, po; assay type: ADME, organism-based; settings: in vivo; how it was run: as §1
[6] = Cmax in squirrel monkey at 10 mg/kg, po after 2 hrs; assay type: ADME, organism-based, Saimiri sciureus; design: dose 10 mg/kg, route oral; settings: in vivo
[7] = target: T2, Polyunsaturated fatty acid 5-lipoxygenase (Rattus norvegicus) (UniProt P12527); test: Activity against carrageenan-induced inflammation in orally dosed rat pleural cavity assessed as inhibition of LTB4 biosynthesis after 2 hrs; assay type: functional, organism-based
T2 sequence (whole entry): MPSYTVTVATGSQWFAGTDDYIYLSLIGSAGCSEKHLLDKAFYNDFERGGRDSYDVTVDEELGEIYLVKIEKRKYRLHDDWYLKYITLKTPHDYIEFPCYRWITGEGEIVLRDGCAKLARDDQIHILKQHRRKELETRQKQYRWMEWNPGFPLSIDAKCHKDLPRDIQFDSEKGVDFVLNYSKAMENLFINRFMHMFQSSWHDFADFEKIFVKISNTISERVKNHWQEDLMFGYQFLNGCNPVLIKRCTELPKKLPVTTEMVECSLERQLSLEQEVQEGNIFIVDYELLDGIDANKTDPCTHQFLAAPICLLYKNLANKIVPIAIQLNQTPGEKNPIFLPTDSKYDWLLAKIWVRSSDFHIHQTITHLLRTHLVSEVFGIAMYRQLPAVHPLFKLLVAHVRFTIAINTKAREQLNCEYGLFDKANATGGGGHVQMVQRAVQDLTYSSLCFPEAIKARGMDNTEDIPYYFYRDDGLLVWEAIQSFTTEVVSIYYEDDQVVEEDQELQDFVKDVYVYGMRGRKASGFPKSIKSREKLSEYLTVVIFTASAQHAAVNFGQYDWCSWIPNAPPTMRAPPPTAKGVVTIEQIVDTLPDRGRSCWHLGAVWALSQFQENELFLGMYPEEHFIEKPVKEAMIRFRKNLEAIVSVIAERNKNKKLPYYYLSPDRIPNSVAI

[8] = Cmax in rat at 20 mg/kg, po; assay type: ADME, organism-based; design: dose 20 mg/kg, route oral; settings: in vivo; how it was run: as §1

SMILES | IC50 [1] [nM] | IC50 [2] [nM] | IC50 [3] [nM] | further results
O=c1cc(-c2ccoc2)c2ccc(Sc3cc(F)cc(C(O)(C(F)(F)F)C(F)(F)F)c3)cc2o1 | 52 | 9 | 0.8 | 
O=c1cc(-c2ccc(F)cc2)c2ccc(Sc3cc(F)cc(C(O)(C(F)(F)F)C(F)(F)F)c3)cc2o1 |  |  |  | Fa (Rattus norvegicus): Not Active
O=c1cc(-c2ccoc2)c2ccc(COc3cc(F)cc([C@]4(O)C[C@H]5CO[C@@H](C4)O5)c3)cc2o1 | 48 | 200 | 3 | 
O=C([O-])/C=C(/c1ccc(F)cc1)c1ccc(Sc2cc(F)cc(C(O)(C(F)(F)F)C(F)(F)F)c2)cc1[O-].[Na+].[Na+] |  |  |  | bioavailability [4]: 30%; bioavailability [5]: 100%; Cmax [6]: 1200 nM; ED50 [7]: 1.6 mg/kg; Cmax [8]: 16 µM

Continued, in another order:

IC50 [1] [nM] | IC50 [2] [nM] | IC50 [3] [nM] | SMILES | further results
88 | 26 | 0.5 | O=c1cc(-c2ccccc2)c2ccc(Sc3cc(F)cc(C(O)(C(F)(F)F)C(F)(F)F)c3)cc2o1 | 
150 | 55 | 1.9 | O=c1cc(-c2ccc(F)cc2)c2ccc(COc3cc(F)cc(C(O)(C(F)(F)F)C(F)(F)F)c3)cc2o1 | 
